Experimental data reported in publication PMC9652097 (Computers in Biology and Medicine, 2022).

Assays:
SARS-CoV-2 M^pro [1] = molecular target: T1, SARS-CoV-2 M^pro (Severe acute respiratory syndrome coronavirus 2, UniProt P0DTD1); assay: Surface plasmon resonance; type: binding
[2] = DPPH radical scavenging activity; details: 37 °C, 30 min, 517 nm
Procedure, shortened: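 Tea leaf solvent-extract fractions (petroleum ether, ethyl acetate, methanol, dichloromethane, methanol-water), each tested at several concentrations. Samples mixed 1:1 with 200 μM DPPH in ethanol, incubated 30 min at 37 °C, A517 read. Scavenging % = (1 − [(A_sample − A_blank)/A_control]) × 100, with control = water plus DPPH and blank = sample plus ethanol. Run three times.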

SARS-CoV-2 M^pro [3] = molecular target: T1, SARS-CoV-2 M^pro; details: read-out: IC50 of M^pro inhibition; beyotime enhanced inhibition kit; cited from earlier work
M^pro = details: read-out: IC50 of M^pro inhibition; cited from earlier work
C. elegans = details: cited from earlier work

Oc1cc(O)c2c(c1)O[C@H](c1ccc(O)c(O)c1)[C@H](O)C2 [EC, (−)-epicatechin]
Kd (SARS-CoV-2 M^pro [1]): 23.9 µM

O=C1O[C@H]([C@@H](O)CO)C(O)=C1O [VC]
IC50 of DPPH free radical scavenging [2]: 1.14 µg/mL

CC(C)=CCc1cc(/C=C2\OC(=O)C(c3cc4c(cc3O)OC(C)(C)CC4)=C2O)ccc1O [aspulvinone D]
IC50 (SARS-CoV-2 M^pro [3]): 10.3 ± 0.6 µM

CC(C)(O)C1Cc2cc(/C=C3\OC(=O)C(c4cc5c(cc4O)OC(C)(C)C(O)C5)=C3O)ccc2O1 (centres unmarked) [aspulvinone M]
IC50 (SARS-CoV-2 M^pro [3]): 9.4 ± 0.6 µM

O=c1c2ccccc2[se]n1-c1ccccc1 [ebselen]
IC50 (M^pro): 0.04 ± 0.004 µM

Zijuanin E
extension of lifespan of C. elegans (C. elegans): 67.2%

Zijuanin F
extension of lifespan of C. elegans (C. elegans): 56.0%

aspulvinone R
IC50 (SARS-CoV-2 M^pro [3]): 7.7 ± 0.6 µM
